# Results: paper PMC3387282 (ACS medicinal chemistry letters, 2011)
# Entries after “also recorded” stand apart in the source; their conditions may differ.
# What was measured:
# [1] = target: Icmt (Homo sapiens, UniProt O60725); test: Icmt vapor diffusion assay; format: biochemical; details: for Icmt inhibition (in words): vapor diffusion assay; for potency relative to 10u: Icmt inhibition
# Outline: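 Vapor diffusion Icmt methylation assay. Screening at 10 μM inhibitor, with specific activity given as percent of the no-inhibitor AFC control. Test compounds were also run as possible substrates. IC50 was measured in vitro, Ki was calculated from IC50 by the Cheng–Prusoff method, and inhibition mode was set by further biochemical evaluation.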
# [2] = system: MEF Icmt^−/− cells; test: MTT cell viability in MEF Icmt-/- cells; format: cell-based; details: for effect on viability in MEF Icmt^−/− cells (in words): MTT; for IC50: read-out: IC50 MEF Icmt^−/−
# [3] = system: MEF Icmt^+/+ cells; test: MTT cell viability in MEF Icmt+/+ cells; format: cell-based
# [4] = system: GFP-K-Ras localization in Jurkat T cells (E 6.1); test: GFP-K-Ras membrane localization in Jurkat T cells; format: cell-based; details: 24 h treatment
# Outline: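 Jurkat T cells (E 6.1) expressing GFP-KRas treated 24 h with vehicle, test compound at several concentrations, or 25 μM simvastatin as reference. Cells laid on poly-L-lysine-coated coverslips (100 μg/mL) and fixed in 3.7% formaldehyde for 10 min. Fluorescence microscopy scored by eye in random fields of 100 cells as normal plasma membrane, partial, or complete mislocalization.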
# Chain of Icmt (O60725 whole entry, the tested form may be a part): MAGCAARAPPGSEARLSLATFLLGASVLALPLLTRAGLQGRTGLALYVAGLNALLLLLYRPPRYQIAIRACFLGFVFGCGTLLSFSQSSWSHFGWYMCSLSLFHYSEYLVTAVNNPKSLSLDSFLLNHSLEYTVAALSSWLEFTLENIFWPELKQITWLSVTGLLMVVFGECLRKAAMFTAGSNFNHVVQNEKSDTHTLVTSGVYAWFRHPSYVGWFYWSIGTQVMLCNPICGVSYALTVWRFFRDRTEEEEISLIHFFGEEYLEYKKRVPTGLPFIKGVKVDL
smiles,measurement,setting,value
COC(=O)CCSC/C=C(\C)CCn1cc(CCc2ccccc2-c2ccccc2)nn1 [Compound 10p],Icmt inhibition (in words),[1],further reduced inhibitory activity
COC(=O)CCSC/C=C(\C)CCn1cc(CCc2ccc(-c3ccc(F)cc3)cc2)nn1 [Compound 10s],potency relative to 10u,[1],approximately twice as potent
COC(=O)CCSC/C=C(\C)CCn1cc(CCc2cccc(-c3ccccc3)c2)nn1 [Compound 10o],potency relative to 10n (times less potent),[1]; ratio of Icmt IC50,~30
same,effect on viability in MEF Icmt^−/− cells (in words),[2],did not affect viability
same,IC50,[2],> 100 µM
COC(=O)CCSC/C=C(\C)CCn1cc(CCc2ccc(-c3cccc(C#N)c3)cc2)nn1 [Compound 10t],potency relative to 10u,[1],approximately twice as potent
COC(=O)CCSC/C=C(\C)CCn1cc(-c2cccc3ccccc23)nn1 [Compound 10g],effect on viability in MEF Icmt^−/− cells (in words),[2],did not affect viability
same,IC50,[2],> 100 µM
C/C(=C\CSCCC(=O)O)CCn1cc(CCOC2CCCCO2)nn1 (stereo not drawn) [Compound 11m],Icmt inhibition (in words),[1],poor Icmt inhibition
"CC(C)=CCC/C(C)=C/CC/C(C)=C/CSc1ccccc1C(=O)O [FTS, S-farnesylthiosalicylic acid, reference compound]",activity in MEF Icmt^+/+ versus Icmt^−/− cells (in words),[3],equivalent activity in both cell lines
COC(=O)CCSC/C=C(\C)CCn1cc(CCc2ccc(-c3ccccc3)cc2)nn1 [Compound 10n],Ki,[1],400 nM
same,mode of Icmt inhibition,[1],competitive inhibitor
same,ligand efficiency (in words),[1]; compared with POP-3MB,significantly improved ligand efficiency
same,Icmt inhibition (in words),[1],"more potent than the corresponding carboxylate, 11n"
same,GFP-K-Ras membrane localization,[4],decrease in normal membrane localization; also recorded: capable of inducing K-Ras mislocalization
same,IC50,[2],> 100 µM
same,activity in MEF Icmt^+/+ versus Icmt^−/− cells (in words),[3],selectively cytotoxic
COC(=O)CCSC/C=C(\C)CCn1cc(COc2ccc(-c3ccccc3)cc2)nn1 [Compound 10q],Icmt inhibition (in words),[1],detrimental to inhibition
